Measurements: ChEMBL document CHEMBL4825702, “5-Aminonaphthalene derivatives as selective nonnucleoside nuclear receptor binding SET domain-protein 2 (NSD2) inhibitors for the treatment of multiple myeloma” (Eur J Med Chem, 2021)
The source made the active and inactive calls. The calls are words filed in the database; no cut-off is given here.

What was measured:
[1] = molecular target: Histone-lysine N-methyltransferase NSD2 (Homo sapiens, UniProt O96028, E1009K); experiment: Inhibition of NSD2 E1009K mutant (unknown origin) using SAM as substrate preincubated for 10 mins followed by substrate addition measured after 4 hrs by AlphaLISA method
[2] = molecular target: Histone-lysine N-methyltransferase, H3 lysine-36 specific (Homo sapiens, UniProt Q96L73); experiment: Inhibition of NSD1 (unknown origin) using SAM as substrate preincubated for 10 mins followed by substrate addition measured after 4 hrs by AlphaLISA method
[3] = molecular target: Histone-lysine N-methyltransferase 2A (Homo sapiens, UniProt Q03164); experiment: Inhibition of MLLI (unknown origin) using SAM as substrate preincubated for 10 mins followed by substrate addition measured after 4 hrs by HTRF method
Outline: (§1)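 HTRF assay: inhibitor plus enzyme preincubated 10 min at room temperature, then peptide/SAM mix added and incubated at room temperature. Antibody and SA-XL665 detection mix added for 1 h in subdued light. Emission read at 665 and 620 nm; IC50 from two separate experiments.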

[4] = molecular target: Histone-lysine N-methyltransferase 2B (Homo sapiens, UniProt Q9UMN6); experiment: Inhibition of MLL4 (unknown origin) using SAM as substrate preincubated for 10 mins followed by substrate addition measured after 4 hrs by HTRF method; outline: as §1
[5] = molecular target: Histone-lysine N-methyltransferase, H3 lysine-79 specific (Homo sapiens, UniProt Q8TEK3); experiment: Inhibition of DOT1L (unknown origin) using SAM as substrate preincubated for 10 mins followed by substrate addition measured after 4 hrs by AlphaLISA method
[6] = molecular target: Histone-arginine methyltransferase CARM1 (Homo sapiens, UniProt Q86X55); experiment: Inhibition of PRMT4 (unknown origin) using SAM as substrate preincubated for 10 mins followed by substrate addition measured after 4 hrs by AlphaLISA method
[7] = molecular target: Protein arginine N-methyltransferase 5 (Homo sapiens, UniProt O14744); experiment: Inhibition of PRMT5 (unknown origin) using SAM as substrate preincubated for 10 mins followed by substrate addition measured after 4 hrs by AlphaLISA method
RS4-11 [8] = experiment: Antiproliferative activity against human RS4-11 cells assessed as reduction in cell viability incubated for 6 days by CCK8 assay; type: functional, cell-based; settings: dose 1-100 µM, time 6.0 day
Outline: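 Cells seeded in triplicate at 6000–20000 per well and left 24 h, then exposed to increasing concentrations for a further 6 days. Viability read with CCK-8 and growth IC50 derived from the dose–response.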

KMS-11 [9] = experiment: Antiproliferative activity against human KMS-11 cells assessed as reduction in cell viability at 1 to 100 uM by CCK8 assay; type: functional, cell-based; settings: dose 1-100 µM, time 6.0 day, TDE = time-dependent effect
[10] = Half life in CD-1 mouse at 2 mg/kg, ip measured up to 24 hrs by LC-MS/MS; type: ADME, organism-based; settings: in vivo
Outline: (§2)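 CD-1 mice given a single 2 mg/kg dose i.p. or i.v. (n = 3 per group). Blood sampled at 0, 0.083, 0.25, 0.5, 1, 2, 4, 6, 8 and 24 h and centrifuged for plasma, with internal standard added. Plasma deproteinized with methanol/acetonitrile (1:1), supernatant diluted with acetonitrile/water, and compound measured by LC/MS/MS.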

[11] = Tmax in CD-1 mouse at 2 mg/kg, ip measured up to 24 hrs by LC-MS/MS; type: ADME, organism-based; settings: in vivo
Outline: (§3)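 CD-1 mice dosed at 2 mg/kg i.p. or i.v., n = 3 per group. Blood sampled at 0, 0.083, 0.25, 0.5, 1, 2, 4, 6, 8 and 24 h and spun for plasma. Internal standard added, deproteinized with methanol/acetonitrile (1:1), supernatant diluted and analysed by LC/MS/MS.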

[12] = AUC in CD-1 mouse at 2 mg/kg, iv measured up to 24 hrs by LC-MS/MS; type: ADME, organism-based; design: route intravenous, dose 2 mg/kg, time <=24; settings: in vivo; outline: as §2
[13] = MRT in CD-1 mouse at 2 mg/kg, iv measured up to 24 hrs by LC-MS/MS; type: ADME, organism-based; settings: in vivo; outline: as §3
[14] = Volume of distribution in CD-1 mouse at 2 mg/kg, iv measured up to 24 hrs by LC-MS/MS; type: ADME, organism-based; settings: in vivo; outline: as §3
[15] = molecular target: Ras-related protein R-Ras2 (Homo sapiens) (UniProt P62070); experiment: Inhibition of RRAS2 transcriptional activity in human KMS-11 cells assessed as reduction in H3K36 methylation at 10 uM measured after 72 hrs by chip q-PCR analysis; type: cell-based
Outline: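 KMS11 cells treated with test agent or DMSO. ChIP with magnetic-bead enzymatic chromatin IP kit using anti-H3K36me2, anti-histone H3 and IgG control antibodies. H3K36me2 quantified by qPCR with primers spanning the promoter regions of TGFA, MET, PAK1 and RRAS2.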

RS4-11 [16] = experiment: Induction of apoptosis in human RS4-11 cells incubated for 72 hrs by annexin-V/FITC and propidium iodide staining based flow cytometry analysis; type: functional, cell-based; settings: dose 5-10 µM
RS4-11 [17] = experiment: cells; settings: Homo sapiens, RS4-11, 72 h, read-out: Activity
RS4-11 [18] = experiment: cells; settings: Homo sapiens, RS4-11, 72 h, read-out: Activity; remark: listed apart in the source
U2932 = experiment: Antiproliferative activity against human U2932 cells assessed as reduction in cell viability incubated for 6 days by CCK8 assay
RS4-11 [19] = experiment: Antiproliferative activity against human RS4-11 cells assessed as reduction in cell viability incubated for 6 days by CCK8 assay; settings: RS4-11, 6 days
KMS-11 [20] = experiment: Antiproliferative activity against human KMS-11 cells assessed as reduction in cell viability incubated for 6 days by CCK8 assay; settings: KMS-11, 6 days
Jurkat = experiment: Antiproliferative activity against human Jurkat cells assessed as reduction in cell viability incubated for 6 days by CCK8 assay
NCI-H929 = experiment: Antiproliferative activity against human NCI-H929 cells assessed as reduction in cell viability incubated for 6 days by CCK8 assay
OCI-AML-5 = experiment: Antiproliferative activity against human OCI-AML5 cells assessed as reduction in cell viability incubated for 6 days by CCK8 assay
Pfeiffer = experiment: Antiproliferative activity against human Pfeiffer cells assessed as reduction in cell viability incubated for 6 days by CCK8 assay
WSUDLCL2 = experiment: Antiproliferative activity against human WSUDLCL2 cells assessed as reduction in cell viability incubated for 6 days by CCK8 assay
RPMI-8226 = experiment: Antiproliferative activity against human RPMI-8226 cells assessed as reduction in cell viability incubated for 6 days by CCK8 assay
[21] = Inhibition of MET transcriptional activity in human KMS-11 cells assessed as reduction in H3K36 methylation at 10 uM measured after 72 hrs by chip q-PCR analysis

Chain of Histone-lysine N-methyltransferase 2A (Q03164 1-2718 limits assumed): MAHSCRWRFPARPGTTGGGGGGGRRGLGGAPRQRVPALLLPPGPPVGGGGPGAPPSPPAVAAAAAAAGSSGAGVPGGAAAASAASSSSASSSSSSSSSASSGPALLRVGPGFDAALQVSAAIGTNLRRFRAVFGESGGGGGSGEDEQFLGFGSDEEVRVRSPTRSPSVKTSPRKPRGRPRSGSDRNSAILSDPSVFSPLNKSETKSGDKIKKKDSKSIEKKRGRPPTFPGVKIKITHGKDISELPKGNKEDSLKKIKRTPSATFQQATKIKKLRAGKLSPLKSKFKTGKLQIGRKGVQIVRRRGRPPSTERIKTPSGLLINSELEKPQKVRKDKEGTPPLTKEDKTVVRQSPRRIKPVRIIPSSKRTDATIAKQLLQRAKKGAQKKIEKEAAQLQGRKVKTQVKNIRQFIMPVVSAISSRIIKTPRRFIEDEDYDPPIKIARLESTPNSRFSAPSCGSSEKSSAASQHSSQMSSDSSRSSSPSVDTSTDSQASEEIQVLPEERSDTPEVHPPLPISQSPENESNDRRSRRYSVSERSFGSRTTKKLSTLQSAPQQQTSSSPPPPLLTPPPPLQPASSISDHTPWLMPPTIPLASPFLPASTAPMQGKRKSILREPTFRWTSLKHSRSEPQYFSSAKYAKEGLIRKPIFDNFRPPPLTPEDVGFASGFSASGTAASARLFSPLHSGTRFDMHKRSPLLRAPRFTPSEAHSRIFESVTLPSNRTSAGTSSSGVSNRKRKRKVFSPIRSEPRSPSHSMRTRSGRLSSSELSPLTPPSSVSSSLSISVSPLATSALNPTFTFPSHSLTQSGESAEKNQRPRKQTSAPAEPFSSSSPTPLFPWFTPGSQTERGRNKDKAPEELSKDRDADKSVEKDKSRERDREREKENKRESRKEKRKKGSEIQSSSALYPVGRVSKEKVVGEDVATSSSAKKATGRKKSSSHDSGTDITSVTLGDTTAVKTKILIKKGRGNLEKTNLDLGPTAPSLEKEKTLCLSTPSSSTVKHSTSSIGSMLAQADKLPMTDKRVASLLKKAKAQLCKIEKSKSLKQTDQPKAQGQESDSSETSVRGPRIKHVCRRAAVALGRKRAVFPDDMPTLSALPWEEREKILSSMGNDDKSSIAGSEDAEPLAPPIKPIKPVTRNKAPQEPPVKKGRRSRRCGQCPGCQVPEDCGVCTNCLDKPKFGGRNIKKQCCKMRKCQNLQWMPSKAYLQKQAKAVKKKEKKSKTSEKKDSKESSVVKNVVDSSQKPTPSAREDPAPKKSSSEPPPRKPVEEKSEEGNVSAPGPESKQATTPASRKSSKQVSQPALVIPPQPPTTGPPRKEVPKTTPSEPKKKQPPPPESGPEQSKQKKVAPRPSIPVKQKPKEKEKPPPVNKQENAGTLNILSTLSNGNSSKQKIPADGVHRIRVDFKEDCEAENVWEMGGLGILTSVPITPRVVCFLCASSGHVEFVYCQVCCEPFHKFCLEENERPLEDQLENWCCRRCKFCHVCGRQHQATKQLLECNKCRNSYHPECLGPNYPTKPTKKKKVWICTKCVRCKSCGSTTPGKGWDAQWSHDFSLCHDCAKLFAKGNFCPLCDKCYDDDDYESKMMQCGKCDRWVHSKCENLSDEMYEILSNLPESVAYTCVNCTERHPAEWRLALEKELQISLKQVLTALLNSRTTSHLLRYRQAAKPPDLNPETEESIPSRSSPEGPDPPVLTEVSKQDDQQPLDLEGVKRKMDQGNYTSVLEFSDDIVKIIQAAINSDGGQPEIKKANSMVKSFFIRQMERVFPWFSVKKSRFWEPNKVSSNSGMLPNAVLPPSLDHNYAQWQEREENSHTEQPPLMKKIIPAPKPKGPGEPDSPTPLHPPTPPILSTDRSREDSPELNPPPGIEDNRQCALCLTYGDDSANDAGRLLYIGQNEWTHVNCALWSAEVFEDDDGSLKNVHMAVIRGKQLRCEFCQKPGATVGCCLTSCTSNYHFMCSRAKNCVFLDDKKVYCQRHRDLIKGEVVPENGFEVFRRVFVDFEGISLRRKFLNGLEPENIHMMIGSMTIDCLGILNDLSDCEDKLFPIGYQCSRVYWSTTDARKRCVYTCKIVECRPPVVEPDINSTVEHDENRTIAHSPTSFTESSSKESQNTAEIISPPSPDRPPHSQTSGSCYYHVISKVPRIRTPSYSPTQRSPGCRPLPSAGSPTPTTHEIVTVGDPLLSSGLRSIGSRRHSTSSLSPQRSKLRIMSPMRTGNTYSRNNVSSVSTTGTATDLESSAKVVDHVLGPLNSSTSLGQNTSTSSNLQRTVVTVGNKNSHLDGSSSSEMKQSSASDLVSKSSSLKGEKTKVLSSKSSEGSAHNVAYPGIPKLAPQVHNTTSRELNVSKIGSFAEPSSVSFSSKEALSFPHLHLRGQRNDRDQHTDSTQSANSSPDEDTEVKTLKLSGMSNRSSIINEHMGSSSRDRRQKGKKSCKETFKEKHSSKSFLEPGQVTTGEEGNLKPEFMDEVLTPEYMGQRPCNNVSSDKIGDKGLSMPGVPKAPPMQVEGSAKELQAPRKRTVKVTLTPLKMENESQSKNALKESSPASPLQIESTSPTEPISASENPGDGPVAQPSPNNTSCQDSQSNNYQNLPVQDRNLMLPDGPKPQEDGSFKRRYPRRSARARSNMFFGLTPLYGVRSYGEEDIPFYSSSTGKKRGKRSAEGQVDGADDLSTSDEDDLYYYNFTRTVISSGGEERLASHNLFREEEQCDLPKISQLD
Chain of Histone-lysine N-methyltransferase 2A (Q03164 2719-3969 limits assumed): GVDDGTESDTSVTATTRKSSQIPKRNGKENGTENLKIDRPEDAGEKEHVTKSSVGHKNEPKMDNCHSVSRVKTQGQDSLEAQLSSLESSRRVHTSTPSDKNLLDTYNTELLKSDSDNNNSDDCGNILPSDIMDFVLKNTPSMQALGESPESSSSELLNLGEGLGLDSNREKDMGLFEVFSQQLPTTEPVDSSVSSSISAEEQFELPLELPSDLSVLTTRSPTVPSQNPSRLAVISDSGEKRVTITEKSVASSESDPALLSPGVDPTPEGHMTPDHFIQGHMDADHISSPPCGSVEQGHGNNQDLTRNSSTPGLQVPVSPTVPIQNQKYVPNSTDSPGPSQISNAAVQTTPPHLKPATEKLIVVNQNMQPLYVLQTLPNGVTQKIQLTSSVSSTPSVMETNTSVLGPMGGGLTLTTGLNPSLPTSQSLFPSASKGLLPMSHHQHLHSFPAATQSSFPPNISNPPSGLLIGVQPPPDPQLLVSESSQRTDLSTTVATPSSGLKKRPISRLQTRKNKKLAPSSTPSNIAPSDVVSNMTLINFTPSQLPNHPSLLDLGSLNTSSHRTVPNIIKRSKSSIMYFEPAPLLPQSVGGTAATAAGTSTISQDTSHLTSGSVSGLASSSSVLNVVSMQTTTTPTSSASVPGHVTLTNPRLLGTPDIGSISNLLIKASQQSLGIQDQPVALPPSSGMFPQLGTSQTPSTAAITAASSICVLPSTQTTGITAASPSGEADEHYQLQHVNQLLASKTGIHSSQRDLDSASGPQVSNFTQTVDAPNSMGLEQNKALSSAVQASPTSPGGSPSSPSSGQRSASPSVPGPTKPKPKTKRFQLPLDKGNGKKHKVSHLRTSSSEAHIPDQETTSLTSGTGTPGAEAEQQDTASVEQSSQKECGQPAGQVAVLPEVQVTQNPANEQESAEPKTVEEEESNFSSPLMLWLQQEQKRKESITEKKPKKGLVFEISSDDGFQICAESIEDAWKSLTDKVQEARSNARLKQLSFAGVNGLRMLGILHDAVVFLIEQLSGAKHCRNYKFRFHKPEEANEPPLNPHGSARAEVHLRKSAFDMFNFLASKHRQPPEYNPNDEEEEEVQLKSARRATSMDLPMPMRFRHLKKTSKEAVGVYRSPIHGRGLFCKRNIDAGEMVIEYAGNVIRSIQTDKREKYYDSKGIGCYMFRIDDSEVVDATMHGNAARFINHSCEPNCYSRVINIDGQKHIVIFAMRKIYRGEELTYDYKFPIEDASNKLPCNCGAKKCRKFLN
Chain of Protein arginine N-methyltransferase 5 (O14744 whole entry): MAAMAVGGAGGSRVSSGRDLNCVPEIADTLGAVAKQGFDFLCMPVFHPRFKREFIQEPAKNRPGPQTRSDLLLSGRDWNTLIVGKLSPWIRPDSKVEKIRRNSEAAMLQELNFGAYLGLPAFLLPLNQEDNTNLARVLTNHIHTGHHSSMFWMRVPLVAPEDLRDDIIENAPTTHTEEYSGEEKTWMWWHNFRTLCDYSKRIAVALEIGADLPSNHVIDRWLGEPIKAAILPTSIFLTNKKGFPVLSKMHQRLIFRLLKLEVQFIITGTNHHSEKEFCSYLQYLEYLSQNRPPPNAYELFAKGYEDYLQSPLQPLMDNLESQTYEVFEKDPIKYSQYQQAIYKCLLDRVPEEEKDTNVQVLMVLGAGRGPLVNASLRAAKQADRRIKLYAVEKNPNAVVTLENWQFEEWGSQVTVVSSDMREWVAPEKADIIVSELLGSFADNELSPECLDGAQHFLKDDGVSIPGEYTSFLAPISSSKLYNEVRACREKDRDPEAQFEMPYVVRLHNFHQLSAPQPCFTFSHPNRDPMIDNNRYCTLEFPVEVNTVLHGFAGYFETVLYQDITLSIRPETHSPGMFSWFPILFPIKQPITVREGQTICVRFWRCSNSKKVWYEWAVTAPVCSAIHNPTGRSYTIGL
Chain of Ras-related protein R-Ras2 (Homo sapiens) (P62070 whole entry): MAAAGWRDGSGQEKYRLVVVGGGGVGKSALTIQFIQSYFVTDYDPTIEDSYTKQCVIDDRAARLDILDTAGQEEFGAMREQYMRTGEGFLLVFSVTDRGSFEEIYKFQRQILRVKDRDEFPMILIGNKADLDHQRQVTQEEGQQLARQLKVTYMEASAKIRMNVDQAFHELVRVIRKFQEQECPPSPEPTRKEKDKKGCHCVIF

`Cl.Nc1cccc2c(S(=O)(=O)NCc3ccccc3)cccc12` gave an IC50 [1] of 3.1 µM, an IC50 [2] greater than 20 µM and an IC50 [3] greater than 20 µM. The IC50 [4] was greater than 20 µM, the IC50 [5] was greater than 20 µM and the IC50 [6] was greater than 20 µM. The IC50 [7] was greater than 20 µM, the Activity (RS4-11 [8]) was “Dose-Dependent Effect” and the Activity (KMS-11 [9]) was “Tde”. The half-life [10] was 33.6 min, the Tmax [11] was 4.98 min and the AUC at 24 h [12] was 204 ng·h/mL. For the same molecule, the MRT [13] was 23.8 min, the Vd [14] was 3.85 L/kg and the inhibition [15] was “Active”. The Activity (RS4-11 [16]) was “Dose-Dependent Effect”, the viability at 5 µM (RS4-11 [17]) was 2.19% and the viability at 10 µM (RS4-11 [18]) was 3.53%. The Activity (U2932) was “Active”, the IC50 (RS4-11 [19]) was 0.52 µM and the IC50 (KMS-11 [20]) was 1.88 µM. For the same molecule, the Activity (Jurkat) was “Active”, the Activity (NCI-H929) was “Active” and the Activity (OCI-AML-5) was “Active”. For the same molecule, the Activity (Pfeiffer) was “Active”, the Activity (WSUDLCL2) was “Active” and the Activity (RPMI-8226) was “Active”. For the same molecule, the inhibition [21] was “Active”.
